Hits are enriched below; roughly 2.3% of the tested compounds scored in any of these assays.
OXTR potentiate = potentiates the human oxytocin receptor response. P30559. CHO-OTR cells, Fluo-8 calcium fluorescence, potentiator mode; 0% = oxytocin EC15, 100% = EC100. activation, % at 3 µM. hit rate 0.061% among 320,000. AID 2445;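 active = activation above that plate's cutoff, the mean activation of tested compounds plus 3 SD, cut at about 6.6% in these data, passing the limit was not always enough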;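 note: 100% uses oxytocin at 75 nM as the full agonist control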
Target sequence (P30559 whole entry, looked up): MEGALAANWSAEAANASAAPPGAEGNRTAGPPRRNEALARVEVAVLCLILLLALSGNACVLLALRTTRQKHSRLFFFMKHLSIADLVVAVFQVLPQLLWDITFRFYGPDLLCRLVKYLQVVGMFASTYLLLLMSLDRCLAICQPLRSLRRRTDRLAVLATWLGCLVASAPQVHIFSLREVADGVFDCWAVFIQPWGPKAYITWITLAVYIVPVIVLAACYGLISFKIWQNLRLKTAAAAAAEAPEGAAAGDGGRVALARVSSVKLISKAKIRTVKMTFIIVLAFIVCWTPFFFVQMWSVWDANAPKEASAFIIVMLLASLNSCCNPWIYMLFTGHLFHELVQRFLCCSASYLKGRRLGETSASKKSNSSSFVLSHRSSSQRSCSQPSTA
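Assay system: CHO cell line stably expressing human OTR. Reagent: EC15 oxytocin agonist. Dosing: single dose, 3.0 µM nominal final compound concentration. Timing: compound 6 min at room temperature before oxytocin, 100 s read. Signal: kinetic Fluo-8 calcium fluorescence. Controls: oxytocin EC15 low and EC100 high.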
OXTR agonist = agonists of human oxytocin receptor; AID 2435; hit rate 0.32% among 320,000; activation, % at 3 µM; CHO-OTR cells, Fluo-8 calcium fluorescence; normalized: DMSO 0%, oxytocin 100%; P30559;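 active = activation above the mean of all tested compounds plus 3 SD, cutoff set per screening run, cut at about 20% in these data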;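 note: peak over basal fluorescence ratio from a 100 s FLIPR kinetic read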
TAAR1 antagonist = antagonists of human TAAR1 | AID 624466 | CHO RD-HGA16 TAAR1, Fluo-8 calcium fluorescence, antagonist | hit rate 1.5% among 360,000 | inhibition, % at 3 µM;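 active = inhibition above a per-plate cutoff, the mean inhibition of test compounds on that plate plus 3 SD, cut at about 49% in these data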;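 note: 0% = DMSO plus EC80 beta-PEA response and 100% = DMSO alone without agonist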
Target sequence (Q96RJ0 whole entry, looked up): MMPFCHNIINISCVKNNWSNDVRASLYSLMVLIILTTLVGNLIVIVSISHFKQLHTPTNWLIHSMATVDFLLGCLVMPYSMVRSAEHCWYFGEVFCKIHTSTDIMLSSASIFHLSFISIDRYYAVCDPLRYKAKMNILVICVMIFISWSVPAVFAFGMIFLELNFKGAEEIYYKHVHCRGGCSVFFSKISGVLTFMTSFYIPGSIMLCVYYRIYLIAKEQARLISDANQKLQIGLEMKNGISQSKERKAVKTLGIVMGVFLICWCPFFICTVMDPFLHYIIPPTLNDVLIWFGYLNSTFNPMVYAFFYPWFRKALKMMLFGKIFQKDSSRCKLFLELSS
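System: CHO RD-HGA16 cells bearing hTAAR1. Reagent: EC80 β-phenethylamine stimulus. Schedule: seeding 17-24 h prior, 75-min 37 °C, 30-min RT dye loading. Signal: Fluo-8 intracellular calcium dye fluorescence, real-time kinetic reads. Read-out: % inhibition from peak post-agonist over basal fluorescence ratio. Benchmarks: vehicle wells and EC80 agonist wells. Replicates: n of 1.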
V1R ag counter = V1a receptor agonism, counter-screen for OXTR agonists. activation, % at 3 µM. CHO-V1R cells, Fluo-8 calcium fluorescence, agonist mode; 0% DMSO, 100% 3 nM vasopressin. P37288. hit rate 0.25% among 320,000;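 active = activation above the mean activation of all tested compounds plus 3 SD, per screening run, cut at about 20% in these data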;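 note: signal is peak over basal fluorescence ratio across a 100 second FLIPR read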
TAAR1 ag = agonists of human TAAR1; CHO RD-HGA16 TAAR1, Fluo-8 calcium fluorescence; vehicle wells 0%, saturating PEA agonist 100%; hit rate 0.99% among 360,000; activation, % at 3 µM;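 active = activation above the mean activation of all test compounds in the run plus 3 SD, cut at about 38% in these data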
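Test system: RD-HGA16 (CHO) cells co-expressing Gα16 and hTAAR1; dosing: one-point dosing at 3 µM (nominal); timing: 17-24 h seeding, 75 min 37 °C dye, 30 min RT; signal: kinetic Fluo-8 calcium fluorescence; read-out basis: % activation relative to PEA EC100 response; controls: DMSO and PEA EC100; replicates: n 1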
TAAR1 nonsel count = counter-screen for TAAR1 antagonists: nonselective antagonists. shares compounds with TAAR1 antagonist. counterscreen cell line, calcium fluorescence, antagonist mode. hit rate 77% among 2,400. inhibition, % at 3 µM. AID 651780; in the data active = inhibition above about 22%;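 note: CHO-Ga16 host cells stimulated with ATP at an EC80 level; 0% = agonist EC80 plus vehicle and 100% = vehicle without agonist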
TAAR1 ant conf = human TAAR1 antagonism, confirmed; shares compounds with TAAR1 antagonist; TAAR1-expressing cells, fluorescence antagonist read-out; inhibition, % at 3 µM; hit rate 40% among 2,400; AID 651785; in the data active = inhibition above about 49%;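 note: CHO-Ga16 host cells challenged with agonist PEA near its EC80; 0% = agonist at EC80 plus vehicle and 100% = vehicle with no agonist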
Ga16 ag counter = nonselective Ga16 agonism, counter-screen; shares compounds with TAAR1 antagonist; Ga16-expressing cells, calcium fluorescence, agonist counterscreen; activation, % at 3 µM; hit rate 18% among 2,400; AID 651953; in the data active = activation above about 12%;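 note: 0% = vehicle wells and 100% = saturating stimulus response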
TAAR1 ag count = TAAR1 agonism, antagonist counter-screen. shares compounds with TAAR1 antagonist. hTAAR1 cell line, fluorescence activation, agonist mode. activation, % at 3 µM. hit rate 2% among 2,400. AID 651955; in the data active = activation above about 37%;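 note: CHO cells stably expressing TAAR1 with calcium dye readout; 0% = DMSO vehicle and 100% = full agonist response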
Active calls of the source: *.

For O=C(N/N=C/C=C/c1ccccc1[N+](=O)[O-])c1cc(-c2cccnc2)nc2ccccc12 the results were OXTR potentiate -13.8, OXTR agonist -0.7, TAAR1 antagonist 59.1*, V1R ag counter -0.3, TAAR1 ag 10.9, TAAR1 nonsel count 32.8*, TAAR1 ant conf 42.6, Ga16 ag counter 4.2 and TAAR1 ag count -1.3.
For COCCNC(=S)N(C)[C@H]1C[C@H]2c3[nH]c4c(-c5ccc6c(c5)OCO6)cccc4c3CCN2C(=O)[C@H]1[C@H](C)O the results were TAAR1 antagonist 61.8*, TAAR1 ag 15.5, TAAR1 nonsel count 29.4*, TAAR1 ant conf 45.1, Ga16 ag counter 4.1 and TAAR1 ag count 7.9.
Screening Cc1c(Cl)ccc(S(=O)(=O)N2CCN(C)CC2)c1Cl returned TAAR1 antagonist -2.4 and TAAR1 ag 0.7.
For Cn1c(C(=O)NC2CC2)cc2c(=O)n(C)c3ccccc3c21 the results were OXTR potentiate 5.0, OXTR agonist -0.9, TAAR1 antagonist -10.4, V1R ag counter 0.0 and TAAR1 ag 1.8.
`CCc1cc2c(nc1CC)CCCN2S(=O)(=O)c1c(C)noc1C` gave TAAR1 antagonist -20.5 and TAAR1 ag 0.5.
Screening CCc1ccc(C2CC3C(CN2S(=O)(=O)c2ccc(C)cc2)[C@@H](O)C[C@@H](c2ccc(CC)cc2)N3S(=O)(=O)c2ccc(C)cc2)cc1 (stereo partly drawn) returned TAAR1 antagonist -11.2 and TAAR1 ag 1.2.
Screening COc1cc2c(cc1OC)-c1nnnn1C(C)(C)C2 returned OXTR potentiate -3.7, OXTR agonist 1.3, TAAR1 antagonist 13.0, V1R ag counter 0.5 and TAAR1 ag 4.4.
`O=C(OCc1nnc(-c2ccc([N+](=O)[O-])cc2)o1)C1CCN(C(=O)c2ccc(F)cc2)CC1` gave OXTR potentiate -7.4, OXTR agonist 2.7, TAAR1 antagonist -7.4, V1R ag counter 4.3 and TAAR1 ag 0.2.
Cc1ccccc1-n1c(C)cc(/C=C(\C#N)C(=O)NCC2CCCO2)c1C (stereo not drawn) was read as OXTR potentiate -14.2, OXTR agonist -1.7, TAAR1 antagonist 7.6, V1R ag counter 2.4 and TAAR1 ag 2.1.
O=C(/C=C/c1cn(-c2ccccc2)nc1-c1cccc(Cl)c1)N1CCN(c2ccccn2)CC1 was read as OXTR potentiate -8.8, OXTR agonist 0.0, TAAR1 antagonist 52.8*, V1R ag counter -0.5, TAAR1 ag 0.2, TAAR1 nonsel count 17.8, TAAR1 ant conf 30.9, Ga16 ag counter 3.0 and TAAR1 ag count 3.5.
Screening CC(C)(C)OC(=O)CNC(=O)c1nc[nH]c1C(=O)NCc1ccccc1 returned OXTR potentiate -11.5, OXTR agonist 1.7, TAAR1 antagonist 3.5, V1R ag counter 1.1 and TAAR1 ag 9.1.
Screening CCOC(=O)c1c(NC(=O)COc2ccccc2C#N)sc2c1CC(C)(C)NC2(C)C returned OXTR potentiate -12.4, OXTR agonist 4.7, TAAR1 antagonist 74.2*, V1R ag counter 2.2, TAAR1 ag 21.8, TAAR1 nonsel count 27.8*, TAAR1 ant conf 46.1, Ga16 ag counter 14.0* and TAAR1 ag count 16.4.
Screening CC1=NN(c2ccccc2)C(=O)/C1=C/C=C/c1ccccc1 returned OXTR potentiate -5.2, OXTR agonist -1.7, TAAR1 antagonist 18.0, V1R ag counter -0.3 and TAAR1 ag -2.2.
Screening N#CC(C#N)=C1C=CC=CN1/C(=C\c1ccccc1Cl)C(=O)c1ccccc1 returned OXTR potentiate -4.8, OXTR agonist -0.7, TAAR1 antagonist 56.2*, V1R ag counter 0.6, TAAR1 ag 7.9, TAAR1 nonsel count 49.0*, TAAR1 ant conf 58.8*, Ga16 ag counter 6.0 and TAAR1 ag count 2.3.
For C=CC[C@@H](CC(=O)N(CCO)Cc1ccccc1)C(=O)N[C@H](COC(=O)[C@@H](CC=C)Cc1ccc(F)cc1)c1ccccc1 the results were OXTR potentiate -9.0, OXTR agonist 1.6, TAAR1 antagonist 61.0*, V1R ag counter 2.1, TAAR1 ag 14.0, TAAR1 nonsel count 16.6, TAAR1 ant conf 24.8, Ga16 ag counter 14.0* and TAAR1 ag count 11.7.
`Cc1cccc(C)c1N1C(=O)c2ccccc2NC(=O)C1C(=O)NCc1ccco1` (stereo not drawn) gave TAAR1 antagonist -22.8 and TAAR1 ag 4.4.
`COc1ccc(CCNC(=O)c2cc(-c3ccccc3)c(N3CCOCC3)s2)cc1OC` gave OXTR potentiate -6.2, OXTR agonist -0.6, TAAR1 antagonist 66.5*, V1R ag counter 0.4, TAAR1 ag 1.2, TAAR1 nonsel count 24.9*, TAAR1 ant conf 40.7, Ga16 ag counter 3.5 and TAAR1 ag count 0.6.
Cn1c(/C=C(\C#N)C(N)=S)ccc1-c1ccc(Br)cc1 was read as TAAR1 antagonist 67.1*, TAAR1 ag 9.5, TAAR1 nonsel count 25.1*, TAAR1 ant conf 39.1, Ga16 ag counter 5.8 and TAAR1 ag count 14.8.
`COC(=O)c1cccc(N2C(=O)C[C@](Sc3ccc(C)cc3)(C(=O)OC)[C@H]2c2ccccc2)c1` gave TAAR1 antagonist 82.2*, TAAR1 ag 7.0, TAAR1 nonsel count 32.4*, TAAR1 ant conf 55.3*, Ga16 ag counter 4.5 and TAAR1 ag count 2.0.
Screening O=C(Nc1ccc(Cl)cc1)N1CCc2ccccc2C1 returned OXTR potentiate -11.2, OXTR agonist -2.0, TAAR1 antagonist 0.1, V1R ag counter 0.2 and TAAR1 ag 29.8.
For Cc1ccc(NC(=O)COC(=O)c2cccc(N3C(=O)c4ccccc4C3=O)c2)cc1 the results were OXTR potentiate 0.2, OXTR agonist -0.2, TAAR1 antagonist -0.2, V1R ag counter 1.2 and TAAR1 ag 5.1.
`O=C(NCCOc1ccc(F)cc1)c1ccccc1SCc1ccccc1` gave OXTR potentiate -12.9, OXTR agonist 0.5, TAAR1 antagonist 59.8*, V1R ag counter 0.4, TAAR1 ag 9.6, TAAR1 nonsel count 29.7*, TAAR1 ant conf 52.9*, Ga16 ag counter 6.7 and TAAR1 ag count 2.9.

Assay outcomes: PubChem, The Scripps Research Institute Molecular Screening Center
